Laboratory results as given in ChEMBL document CHEMBL4118256, “Second Generation of Mannich Base-Type Derivatives with in Vivo Activity against Trypanosoma cruzi” (J Med Chem, 2018).

Legend:
Trypanosoma cruzi [1] = assay: Trypanocidal activity against Trypanosoma cruzi MHOM/Pe/2011/Arequipa DTU 5 epimastigotes after 48 hrs by resazurin dye based assay; assay type: functional, organism-based; conditions: MHOM/Pe/2011/Arequipa DTU 5, 48 h
In short: (§1)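 Exponential-phase epimastigotes were seeded at 5×10^5 mL^-1 with compounds at 100–0.2 µM (DMSO 0.01% v/v) at 28 °C. After 48 h, resazurin was added for another 24 h. SDS was then added and absorbance read at 570 and 600 nm.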

[2] = Selectivity index, ratio of IC50 for African green monkey Vero cells to IC50 for Trypanosoma cruzi TINF/CH/1956/Tulahuen DTU 6 trypamastigotes derived from infected Balb/c albino mouse; assay type: toxicity; conditions: read-out: Ratio IC50
In short: (§2)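 SI is Vero IC50 divided by the IC50 for the stated parasite form. For Vero cytotoxicity, cells were seeded at 1.25×10^4 mL^-1 with compounds at 1000–1 µM, incubated 48 h, then given resazurin for a further 24 h (72 h total), with absorbance read at 570/600 nm. Triplicate, four determinations.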

Vero = assay: Cytotoxicity against African green monkey Vero cells assessed as reduction in cell viability after 72 hrs by resazurin dye based assay; conditions: Chlorocebus sabaeus
In short: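 Vero monkey kidney cells grown at 37 °C, 5 % CO2, in RPMI with 10 % heat-inactivated FBS. Seeded at 1.25 × 10^4 mL-1 with compound at 1000 to 1 µM (DMSO 0.01 % v/v). After 48 h, resazurin added for a further 24 h, then SDS. Absorbance read at 570/600 nm. IC50 from triplicates in four separate determinations.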

Trypanosoma cruzi [3] = assay: Trypanocidal activity against Trypanosoma cruzi TINF/CH/1956/Tulahuen DTU 6 epimastigotes after 48 hrs by resazurin dye based assay; assay type: functional, organism-based; conditions: TINF/CH/1956/Tulahuen DTU 6, 48 h; in short: as §1
[4] = Selectivity index, ratio of IC50 for African green monkey Vero cells to IC50 for Trypanosoma cruzi MHOM/Pe/2011/Arequipa DTU 5 epimastigotes; assay type: toxicity; conditions: read-out: Ratio IC50; in short: as §2
[5] = Selectivity index, ratio of IC50 for African green monkey Vero cells to IC50 for Trypanosoma cruzi TINF/CH/1956/Tulahuen DTU 6 amastigotes infected in African green monkey Vero cells; assay type: toxicity; conditions: read-out: Ratio IC50; in short: as §2
Trypanosoma cruzi [6] = assay: Trypanocidal activity against Trypanosoma cruzi IRHOD/CO/2008/SN3 DTU 1 epimastigotes after 48 hrs by resazurin dye based assay; assay type: functional, organism-based; conditions: IRHOD/CO/2008/SN3 DTU 1, 48 h; in short: as §1
Trypanosoma cruzi [7] = assay: Trypanocidal activity against Trypanosoma cruzi TINF/CH/1956/Tulahuen DTU 6 trypamastigotes derived from infected Balb/c albino mouse after 24 hrs by resazurin dye based assay; assay type: functional, organism-based; conditions: TINF/CH/1956/Tulahuen DTU 6, 24 h
In short: (§3)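 Bloodstream trypomastigotes taken from mice at peak parasitaemia were seeded at 2×10^6 mL^-1 in RPMI with 10% FBS. Compounds were added at 50–0.2 µM and incubated 24 h at 37 °C, 5% CO2, then with resazurin for 4 h. SDS was added and absorbance read at 570/600 nm. IC50 was fitted; triplicate, four separate determinations.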

[8] = Selectivity index, ratio of IC50 for African green monkey Vero cells to IC50 for Trypanosoma cruzi IRHOD/CO/2008/SN3 DTU 1 epimastigotes; assay type: toxicity; conditions: read-out: Ratio IC50; in short: as §2
Trypanosoma cruzi [9] = assay: Trypanocidal activity against Trypanosoma cruzi TINF/CH/1956/Tulahuen DTU 6 amastigotes infected in African green monkey Vero cells after 72 hrs by Giemsa-staining based microscopic assay; assay type: functional, organism-based; conditions: TINF/CH/1956/Tulahuen DTU 6, Vero
In short: (§4)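 Vero cells were seeded at 1×10^4/well on coverslips. After 24 h they were infected with culture-derived trypomastigotes (MOI 1:10, 24 h), then washed. Compounds were added at 100–0.2 µM (DMSO 0.01% v/v) for 72 h at 37 °C, 5% CO2. Slides were methanol-fixed and Giemsa-stained; amastigotes and infected cells were counted over 500 host cells. IC50 was derived by curve fitting; triplicate wells, four separate determinations.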

[10] = Selectivity index, ratio of IC50 for African green monkey Vero cells to IC50 for Trypanosoma cruzi TINF/CH/1956/Tulahuen DTU 6 epimastigotes; assay type: toxicity; conditions: read-out: Ratio IC50; in short: as §2
Trypanosoma cruzi [11] = assay: Trypanocidal activity against Trypanosoma cruzi MHOM/Pe/2011/Arequipa DTU 5 amastigotes infected in African green monkey Vero cells after 72 hrs by Giemsa-staining based microscopic assay; assay type: functional, organism-based; conditions: MHOM/Pe/2011/Arequipa DTU 5, Vero; in short: as §4
Trypanosoma cruzi [12] = assay: Trypanocidal activity against Trypanosoma cruzi IRHOD/CO/2008/SN3 DTU 1 amastigotes infected in African green monkey Vero cells after 72 hrs by Giemsa-staining based microscopic assay; assay type: functional, organism-based; conditions: IRHOD/CO/2008/SN3 DTU 1, Vero; in short: as §4
[13] = Selectivity index, ratio of IC50 for African green monkey Vero cells to IC50 for Trypanosoma cruzi MHOM/Pe/2011/Arequipa DTU 5 trypamastigotes derived from infected Balb/c albino mouse; assay type: toxicity; conditions: read-out: Ratio IC50; in short: as §2
[14] = Selectivity index, ratio of IC50 for African green monkey Vero cells to IC50 for Trypanosoma cruzi IRHOD/CO/2008/SN3 DTU 1 amastigotes infected in African green monkey Vero cells; assay type: toxicity; conditions: read-out: Ratio IC50; in short: as §2
[15] = Selectivity index, ratio of IC50 for African green monkey Vero cells to IC50 for Trypanosoma cruzi IRHOD/CO/2008/SN3 DTU 1 trypamastigotes derived from infected Balb/c albino mouse; assay type: toxicity; conditions: read-out: Ratio IC50; in short: as §2
[16] = Selectivity index, ratio of IC50 for African green monkey Vero cells to IC50 for Trypanosoma cruzi MHOM/Pe/2011/Arequipa DTU 5 amastigotes infected in African green monkey Vero cells; assay type: toxicity; conditions: read-out: Ratio IC50; in short: as §2
Trypanosoma cruzi [17] = assay: Trypanocidal activity against Trypanosoma cruzi IRHOD/CO/2008/SN3 DTU 1 trypamastigotes derived from infected Balb/c albino mouse after 24 hrs by resazurin dye based assay; assay type: functional, organism-based; conditions: IRHOD/CO/2008/SN3 DTU 1, 24 h; in short: as §3
Trypanosoma cruzi [18] = assay: Trypanocidal activity against Trypanosoma cruzi MHOM/Pe/2011/Arequipa DTU 5 trypamastigotes derived from infected Balb/c albino mouse after 24 hrs by resazurin dye based assay; assay type: functional, organism-based; conditions: MHOM/Pe/2011/Arequipa DTU 5, 24 h; in short: as §3

Structure (SMILES) | IC50 (Trypanosoma cruzi [1]) [µM] | selectivity ratio [2] | IC50 (Vero) [µM] | IC50 (Trypanosoma cruzi [3]) [µM] | selectivity ratio [4] | selectivity ratio [5] | IC50 (Trypanosoma cruzi [6]) [µM] | IC50 (Trypanosoma cruzi [7]) [µM] | selectivity ratio [8] | IC50 (Trypanosoma cruzi [9]) [µM] | selectivity ratio [10] | IC50 (Trypanosoma cruzi [11]) [µM] | IC50 (Trypanosoma cruzi [12]) [µM] | selectivity ratio [13] | selectivity ratio [14] | selectivity ratio [15] | selectivity ratio [16] | IC50 (Trypanosoma cruzi [17]) [µM] | IC50 (Trypanosoma cruzi [18]) [µM]
O=C(CCN1CCN(c2ccc([N+](=O)[O-])cc2)CC1)c1ccc(F)c(Br)c1 | 36.5 | 8 | 256 | 19.1 | 7 | 6.6 | 37.5 | 32.1 | 6.8 | 38.7 | 13.4 |  |  |  |  |  |  |  | 
O=C(CCN1CCN(c2ccc(F)cc2)CC1)c1ccc(F)c(F)c1 | 21.4 |  | 385 | 65.5 | 18 |  | 37.6 |  | 10.3 |  | 5.9 | 28.3 | 51.1 | 12.2 | 7.5 | 9.1 | 13.6 | 42.2 | 31.6
Cc1ccc(C(=O)CCN2CCN(c3ccc([N+](=O)[O-])cc3)CC2)cc1 | 28.4 |  | 235 | 46.2 | 8.3 |  | 18.2 |  | 12.9 |  | 5.1 |  | 24 |  | 9.8 | 9.3 |  | 25.3 | 
O=C(CCN1CCN(c2ccc(Cl)cc2)CC1)c1ccc(F)c(Cl)c1 | 45.5 |  | 114 | 29.1 | 2.5 |  | 29.5 |  | 3.9 |  | 3.9 |  |  |  |  |  |  |  | 
O=C(CCN1CCN(c2ccc(F)cc2)CC1)c1ccccc1 | 65.7 |  | 13.4 | 94.1 | 0.2 |  | 32.9 |  | 0.4 |  | 0.1 |  |  |  |  |  |  |  | 
O=C(CCN1CCN(c2ccc(Cl)cc2)CC1)c1ccc(Cl)c(F)c1 | 42 |  | 175 | 55.5 | 4.2 |  | 51.6 |  | 3.4 |  | 3.2 |  |  |  |  |  |  |  | 
Cc1ccc(C(=O)CCN2CCN(c3ccc(Cl)cc3)CC2)cc1 | 31.7 |  | 184 | 29.5 | 5.8 |  | 26 |  | 7.1 |  | 6.2 |  |  |  |  |  |  |  | 
O=C(CCN1CCN(c2ccc([N+](=O)[O-])cc2)CC1)c1ccc(C(F)(F)F)cc1 | 13.5 |  | 75.7 | 15.1 | 5.6 |  | 20 |  | 3.8 |  | 5 |  |  |  |  |  |  |  | 
O=C(CCN1CCN(c2ccc(F)cc2)CC1)c1ccc(OC(F)(F)F)cc1 | 85.4 |  | 70.3 | 52.6 | 0.8 |  | 27.6 |  | 2.5 |  | 1.3 |  |  |  |  |  |  |  | 
O=C(CCN1CCN(c2ccc(Cl)cc2)CC1)c1ccc(F)c(Br)c1 | 26.6 |  | 206 | 30.6 | 7.7 |  | 35.1 |  | 5.9 |  | 6.7 |  |  |  |  |  |  |  | 
O=C(CCN1CCN(c2ccc(Cl)cc2)CC1)c1ccc(Br)cc1 | 42.5 |  | 52.1 | 20.9 | 1.2 |  | 26.4 |  | 2 |  | 2.5 |  |  |  |  |  |  |  | 
O=C(CCN1CCN(c2ccc(C(F)(F)F)cc2)CC1)c1ccc(Cl)c(F)c1 | 27.6 |  | 74.3 | 66.7 | 2.7 |  | 49.1 |  | 1.5 |  | 1.1 |  |  |  |  |  |  |  | 
